Assay results: the RNAGym collection of RNA variant scans (doi:10.1038/s41586-018-0170-7)

B1: tRNA (parent)
chain: GUUCCGUUGGCGUAAUGGUAACGCGUCUCCCUCCUAAGGAGAAGACUGCGGGUUCGAGUCCCGUACGGAACG

Variants of: B1
Experiment: yeast fitness, log relative to wild type (ln ratio); higher = fitter; tRNA-Arg(CCU), competitive growth, 37 C, 1 M NaCl
Outline: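 For each genotype, fitness is defined as the natural log of its generation number over the wild type's. The tRNA-Arg(CCU) variant library was on a HIS3 centromeric plasmid in BY4742 with the chromosomal gene removed, and pools were first grown 4 generations in SC-HIS at 30 °C and then ~6.5 generations (~26.5 h) in SC-HIS 1M NaCl at 37 °C. Generations were calculated from OD-scaled log2 output/input frequency, weighted by inverse variance across replicates, using counts from 125 bp paired-end Illumina sequencing.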

Question: Which “yeast fitness (ln)” value does the source give for GUUCCAUUGGCGUAAUGGUAACGCGUUUCCCUCCUAAGGAGACGAUUGCGGGUUCGAGUCCCGUACGGAGCG [G6A C27U A43C C46U A70G] here?
Answer: -0.128

Question: For AUUCCUUUGGCGUAAUGGUAACGCGUUUCCCUCCUAAGGAGAAGAUUGCGGGUUCGAGUCCCGUAAGGAUUG [G1A G6U C27U C46U C66A A70U C71U], which “yeast fitness (ln)” value is on record?
Answer: -0.415

Question: Which “yeast fitness (ln)” value does the source give for GCUCCUUUGGCGUAAUGGUAACGCGUCUCCCUCCUAAGGAGAAGAUUGCGGGUUCGAGUCCCGUACGGAACG [U2C G6U C46U] here?
Answer: -0.0289

Question: For GGUCCGUUGGCGUAAUGGUAACGCGUCUCCCUCCUAAGGAGACGAUUGCGGGUUCGAGUCCCGUACGGAGUG [U2G A43C C46U A70G C71U], which “yeast fitness (ln)” value is on record?
Answer: -0.149

Question: For AUUCCUUUGGCGUAAUGGUAACGCGUCUCCCUCCUAAGGAGAAGACUGCGGGUUCGAGUCCCGUAUGGGUUG [G1A G6U C66U A69G A70U C71U], which “yeast fitness (ln)” value is on record?
Answer: -0.525

Question: Which “yeast fitness (ln)” value does the source give for GCUCCUUUGGCGUAAUGGUAACGCGUUUCCCUCCUAAGGAGACGACUGCGGGUUCGAGUCCCGUAUGGAGUG [U2C G6U C27U A43C C66U A70G C71U] here?
Answer: -0.313

Question: For ACUCCGUUGGCGUAAUGGUAACGCGUUUCCCUCCUAAGGAGAAGACUGCGGGUUCGAGUCCCGUACGGGUCG [G1A U2C C27U A69G A70U], which “yeast fitness (ln)” value is on record?
Answer: -0.0698

Question: Which “yeast fitness (ln)” value does the source give for GGUCCAUUGGCGUAAUGGUAACGCGUCUCCCUCCUAAGGAGACGAUUGCGGGUUCGAGUCCCGUAAGGAGCG [U2G G6A A43C C46U C66A A70G] here?
Answer: -0.169

Question: Which “yeast fitness (ln)” value does the source give for AGUCCUUUGGCGUAAUGGUAACGCGUUUCCCUCCUAAGGAGAAGAUUGCGGGUUCGAGUCCCGUAUGGAGUG [G1A U2G G6U C27U C46U C66U A70G C71U] here?
Answer: -0.307

Question: For AGUCCAUUGGCGUAAUGGUAACGCGUCUCCCUCCUAAGGAGACGAUUGCGGGUUCGAGUCCCGUAUGGAGUG [G1A U2G G6A A43C C46U C66U A70G C71U], which “yeast fitness (ln)” value is on record?
Answer: -0.266

Question: Which “yeast fitness (ln)” value does the source give for AUUCCGUUGGCGUAAUGGUAACGCGUCUCCCUCCUAAGGAGAAGACUGCGGGUUCGAGUCCCGUAAGGAACG [G1A C66A] here?
Answer: 0.0139

Question: Which “yeast fitness (ln)” value does the source give for GUUCCUUUGGCGUAAUGGUAACGCGUUUCCCUCCUAAGGAGAAGAUUGCGGGUUCGAGUCCCGUACGGGAUG [G6U C27U C46U A69G C71U] here?
Answer: -0.314

Question: For AUUCCGUUGGCGUAAUGGUAACGCGUCUCCCUCCUAAGGAGAAGAUUGCGGGUUCGAGUCCCGUAUGGAGUG [G1A C46U C66U A70G C71U], which “yeast fitness (ln)” value is on record?
Answer: -0.493

Question: Which “yeast fitness (ln)” value does the source give for GGUCCAUUGGCGUAAUGGUAACGCGUUUCCCUCCUAAGGAGACGAUUGCGGGUUCGAGUCCCGUAUGGAGCG [U2G G6A C27U A43C C46U C66U A70G] here?
Answer: -0.143

Question: For AGUCCGUUGGCGUAAUGGUAACGCGUUUCCCUCCUAAGGAGAAGAUUGCGGGUUCGAGUCCCGUACGGAGCG [G1A U2G C27U C46U A70G], which “yeast fitness (ln)” value is on record?
Answer: -0.144

Question: Which “yeast fitness (ln)” value does the source give for AGUCCAUUGGCGUAAUGGUAACGCGUUUCCCUCCUAAGGAGAAGACUGCGGGUUCGAGUCCCGUACGGAUCG [G1A U2G G6A C27U A70U] here?
Answer: -0.24

Question: Which “yeast fitness (ln)” value does the source give for GGUCCUUUGGCGUAAUGGUAACGCGUUUCCCUCCUAAGGAGACGAUUGCGGGUUCGAGUCCCGUAAGGAGUG [U2G G6U C27U A43C C46U C66A A70G C71U] here?
Answer: -0.197

Question: With GCUCCAUUGGCGUAAUGGUAACGCGUUUCCCUCCUAAGGAGACGAUUGCGGGUUCGAGUCCCGUACGGGUCG [U2C G6A C27U A43C C46U A69G A70U] as the variant, how does the “yeast fitness (ln)” value read?
Answer: -0.122

Question: Which “yeast fitness (ln)” value does the source give for ACUCCUUUGGCGUAAUGGUAACGCGUCUCCCUCCUAAGGAGAAGAUUGCGGGUUCGAGUCCCGUACGGGAUG [G1A U2C G6U C46U A69G C71U] here?
Answer: -0.0722

Question: With GCUCCUUUGGCGUAAUGGUAACGCGUUUCCCUCCUAAGGAGACGAUUGCGGGUUCGAGUCCCGUAUGGGGUG [U2C G6U C27U A43C C46U C66U A69G A70G C71U] as the variant, how does the “yeast fitness (ln)” value read?
Answer: -0.275

Question: For AUUCCAUUGGCGUAAUGGUAACGCGUCUCCCUCCUAAGGAGAAGACUGCGGGUUCGAGUCCCGUACGGGUCG [G1A G6A A69G A70U], which “yeast fitness (ln)” value is on record?
Answer: -0.166

Question: For GCUCCUUUGGCGUAAUGGUAACGCGUCUCCCUCCUAAGGAGACGAUUGCGGGUUCGAGUCCCGUAAGGAUUG [U2C G6U A43C C46U C66A A70U C71U], which “yeast fitness (ln)” value is on record?
Answer: -0.153

Question: Which “yeast fitness (ln)” value does the source give for GUUCCAUUGGCGUAAUGGUAACGCGUUUCCCUCCUAAGGAGACGAUUGCGGGUUCGAGUCCCGUAUGGAUUG [G6A C27U A43C C46U C66U A70U C71U] here?
Answer: -0.435

Question: Which “yeast fitness (ln)” value does the source give for GUUCCAUUGGCGUAAUGGUAACGCGUCUCCCUCCUAAGGAGACGACUGCGGGUUCGAGUCCCGUACGGGAUG [G6A A43C A69G C71U] here?
Answer: -0.29

Question: For GUUCCGUUGGCGUAAUGGUAACGCGUCUCCCUCCUAAGGAGACGACUGCGGGUUCGAGUCCCGUAAGGAGCG [A43C C66A A70G], which “yeast fitness (ln)” value is on record?
Answer: -0.0269

Question: With AUUCCAUUGGCGUAAUGGUAACGCGUCUCCCUCCUAAGGAGAAGACUGCGGGUUCGAGUCCCGUAUGGGGUG [G1A G6A C66U A69G A70G C71U] as the variant, how does the “yeast fitness (ln)” value read?
Answer: -0.145

Question: For AUUCCAUUGGCGUAAUGGUAACGCGUCUCCCUCCUAAGGAGACGAUUGCGGGUUCGAGUCCCGUAUGGGAUG [G1A G6A A43C C46U C66U A69G C71U], which “yeast fitness (ln)” value is on record?
Answer: -0.252

Question: For GUUCCAUUGGCGUAAUGGUAACGCGUCUCCCUCCUAAGGAGAAGACUGCGGGUUCGAGUCCCGUAAGGAGCG [G6A C66A A70G], which “yeast fitness (ln)” value is on record?
Answer: -0.0871

Question: Which “yeast fitness (ln)” value does the source give for GCUCCGUUGGCGUAAUGGUAACGCGUUUCCCUCCUAAGGAGAAGAUUGCGGGUUCGAGUCCCGUACGGAAUG [U2C C27U C46U C71U] here?
Answer: -0.268

Question: Which “yeast fitness (ln)” value does the source give for AUUCCUUUGGCGUAAUGGUAACGCGUCUCCCUCCUAAGGAGACGAUUGCGGGUUCGAGUCCCGUAUGGAUUG [G1A G6U A43C C46U C66U A70U C71U] here?
Answer: -0.432

Question: For GGUCCUUUGGCGUAAUGGUAACGCGUUUCCCUCCUAAGGAGACGAUUGCGGGUUCGAGUCCCGUACGGAGUG [U2G G6U C27U A43C C46U A70G C71U], which “yeast fitness (ln)” value is on record?
Answer: -0.295

Question: With GUUCCGUUGGCGUAAUGGUAACGCGUCUCCCUCCUAAGGAGACGACUGCGGGUUCGAGUCCCGUACGGGGCG [A43C A69G A70G] as the variant, how does the “yeast fitness (ln)” value read?
Answer: -0.0594

Question: Which “yeast fitness (ln)” value does the source give for GGUCCAUUGGCGUAAUGGUAACGCGUCUCCCUCCUAAGGAGAAGAUUGCGGGUUCGAGUCCCGUACGGGGUG [U2G G6A C46U A69G A70G C71U] here?
Answer: -0.154

Question: Which “yeast fitness (ln)” value does the source give for GUUCCGUUGGCGUAAUGGUAACGCGUUUCCCUCCUAAGGAGACGACUGCGGGUUCGAGUCCCGUAAGGGUCG [C27U A43C C66A A69G A70U] here?
Answer: -0.289

Question: For AGUCCAUUGGCGUAAUGGUAACGCGUUUCCCUCCUAAGGAGAAGACUGCGGGUUCGAGUCCCGUAAGGAUCG [G1A U2G G6A C27U C66A A70U], which “yeast fitness (ln)” value is on record?
Answer: -0.129

Question: Which “yeast fitness (ln)” value does the source give for GGUCCGUUGGCGUAAUGGUAACGCGUCUCCCUCCUAAGGAGACGAUUGCGGGUUCGAGUCCCGUACGGGAUG [U2G A43C C46U A69G C71U] here?
Answer: -0.107

Question: With GGUCCGUUGGCGUAAUGGUAACGCGUUUCCCUCCUAAGGAGACGAUUGCGGGUUCGAGUCCCGUACGGAACG [U2G C27U A43C C46U] as the variant, how does the “yeast fitness (ln)” value read?
Answer: -0.0622

Question: For GGUCCGUUGGCGUAAUGGUAACGCGUCUCCCUCCUAAGGAGAAGACUGCGGGUUCGAGUCCCGUACGGGUUG [U2G A69G A70U C71U], which “yeast fitness (ln)” value is on record?
Answer: -0.25
